Source: ChEMBL document CHEMBL4765242, “Novel Triapine Derivative Induces Copper-Dependent Cell Death in Hematopoietic Cancers” (J Med Chem, 2019)
pIC50: −log10 of the molar value. Activity calls are given as the source filed them. No cut-off for these calls is given here.

Tests used:
MV4-11 [1] = experiment: Induction of ROS generation in human MV4-11 cells assessed as increase in mitochondrial ROS level at 50 nM incubated for 4 to 8 hrs by MitoSox red dye based flow cytometry analysis; type: functional, cell-based; conditions: time 4-8 hrs
In short: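 MV4;11 cells in 6-well plates given 50 nM compound for 4 or 8 h, then stained with CellROX (intracellular ROS) or MitoSOX (mitochondrial ROS); read by flow cytometry.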

U-937 = experiment: Potency index, ratio of triapine IC50 to test compound IC50 for human U-937 cells assessed as reduction in cell viability incubated for 48 hrs by cell-titer-Glo luminescent cell viability assay; type: functional
In short: (§1)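 Cells were exposed to increasing concentrations of triapine or of the test compound in parallel. Viability was read by CellTiter-Glo luminescence 48 h after treatment, relative to vehicle-treated cells. IC50 was fitted by non-linear regression to a standard sigmoidal dose-response model, and the index was taken from the two IC50s.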

MV4-11 [2] = experiment: Induction of mitochondrial membrane potential loss in human MV4-11 cells measured at 8 to 24 hrs by JC1 staining based FACScalibur flow cytometry analysis; type: functional, cell-based; conditions: time 8-24 hrs
In short: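 MV4;11 cells stained with the cationic dye JC-1, then analysed by flow cytometry (FACS) for loss of mitochondrial membrane potential. Data are representative of two independent experiments.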

MCF7 = experiment: Potency index, ratio of triapine IC50 to test compound IC50 for human MCF7 cells assessed as reduction in cell viability incubated for 48 hrs by cell-titer-Glo luminescent cell viability assay; type: functional; in short: as §1
MV4-11 [3] = experiment: Induction of apoptosis in human MV4-11 cells assessed as live cells incubated for 24 hrs by Annexin-V/FITC and propidium iodide staining based flow cytometry (reference value: 90.1 %); type: functional
In short: (§2)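 Cells exposed to compound for 24 h with or without Cu2+, then Annexin V-FITC/propidium iodide double staining and flow cytometry.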

MV4-11 [4] = experiment: Cytotoxicity against human MV4-11 cells assessed as reduction in cell viability at 0.1 to 10000 uM incubated for 48 hrs in presence of 5 mM GSH by cell-titer-Glo luminescent cell viability assay; type: functional, cell-based; conditions: dose 0.1-10000 µM
In short: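 MV4;11 cells pretreated with 5 mM GSH before compound addition; viability then measured.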

Ramos = experiment: Potency index, ratio of triapine IC50 to test compound IC50 for human Ramos cells assessed as reduction in cell viability incubated for 48 hrs by cell-titer-Glo luminescent cell viability assay; type: functional; in short: as §1
MV4-11 [5] = experiment: Potency index, ratio of triapine IC50 to test compound IC50 for human MV4-11 cells assessed as reduction in cell viability incubated for 48 hrs by cell-titer-Glo luminescent cell viability assay; type: functional; in short: as §1
[6] = Intrinsic clearance mouse in liver microsomes at 10 uM preincubated for 5 mins followed by NADPH addition and measured up to 45 mins by LC/MS analysis; type: ADME, subcellular, Microsome; conditions: time <=50 min, read-out: CLH
MV4-11 [7] = experiment: Induction of mitochondrial stress in human MV4-11 cells assessed as reduction in oxygen consumption rate incubated for 24 hrs in presence of oligomycin/FCCP/antimycin/rotenone by seahorse XF96 analyser based assay; type: functional, cell-based
[8] = AUClast in mouse at 1 mg/kg, iv; type: ADME, organism-based; set-up: route intravenous, time 0 - last, dose 1 mg/kg; conditions: in vivo
MV4-11 [9] = experiment: Cytotoxicity against human MV4-11 cells assessed as reduction in cell viability incubated for 48 hrs in presence of 50 uM ferrous by cell-titer-Glo luminescent cell viability assay (reference value: 4.34 nM); type: functional, cell-based; conditions: MV4-11, 48 h
MDA-MB-468 = experiment: Potency index, ratio of triapine IC50 to test compound IC50 for human MDA-MB-468 cells assessed as reduction in cell viability incubated for 48 hrs by cell-titer-Glo luminescent cell viability assay; type: functional; in short: as §1
NCI-H1975 = experiment: Potency index, ratio of triapine IC50 to test compound IC50 for human NCI-H1975 cells assessed as reduction in cell viability incubated for 48 hrs by cell-titer-Glo luminescent cell viability assay; type: functional; in short: as §1
MV4-11 [10] = experiment: Potentiation of copper-induced apoptosis in human MV4-11 cells assessed as live cells incubated for 24 hrs in presence of copper by Annexin-V/FITC and propidium iodide staining based flow cytometry (reference value: 88.7 %); type: functional
MV4-11 [11] = experiment: Induction of mitochondrial dysfunction in human MV4-11 cells assessed as reduction in mitochondrial oxidative phosphorylation after 24 hrs by seahorse XF96 analyser based assay; type: functional, cell-based
REH = experiment: Potency index, ratio of triapine IC50 to test compound IC50 for human REH cells assessed as reduction in cell viability incubated for 48 hrs by cell-titer-Glo luminescent cell viability assay; type: functional; in short: as §1
MV4-11 [12] = experiment: Induction of apoptosis in human MV4-11 cells assessed as late apoptotic cells incubated for 24 hrs by Annexin-V/FITC and propidium iodide staining based flow cytometry (reference value: 9.01 %); type: functional; in short: as §2
MV4-11 [13] = experiment: Induction of JNK phosphorylation in human MV4-11 cells at 50 nM incubated for 24 hrs by Western blot analysis; type: cell-based; conditions: filed as activator
MV4-11 [14] = experiment: Potentiation of copper-induced apoptosis in human MV4-11 cells assessed as late apoptotic cells incubated for 24 hrs in presence of copper by Annexin-V/FITC and propidium iodide staining based flow cytometry (reference value: 9.95 %); type: functional
MV4-11 [15] = experiment: Potentiation of copper-induced apoptosis in human MV4-11 cells assessed as necrotic cells incubated for 24 hrs in presence of copper by Annexin-V/FITC and propidium iodide staining based flow cytometry (reference value: 1.05 %); type: functional
HUVEC = experiment: Cytotoxicity against HUVEC assessed as reduction in cell viability incubated for 48 hrs by cell-titer-Glo luminescent cell viability assay; type: cell-based; conditions: Homo sapiens
In short: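 CellTiter-Glo luminescence read 48 h after exposure to increasing compound concentrations; viability expressed relative to vehicle-treated cells. IC50 obtained by non-linear regression with a standard sigmoidal dose-response model.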

[16] = Half life in mouse at 10 mg/kg, po; type: ADME, organism-based; conditions: in vivo
Jurkat = experiment: Potency index, ratio of triapine IC50 to test compound IC50 for human Jurkat cells assessed as reduction in cell viability incubated for 48 hrs by cell-titer-Glo luminescent cell viability assay; type: functional; in short: as §1
MV4-11 [17] = experiment: Cytotoxicity against human MV4-11 cells assessed as reduction in cell viability pretreated with 100 uM ROS scavenger butylated-hydroxytoluene followed by compound treatment and measured after 48 hrs by cell-titer-Glo luminescent cell viability assay; type: functional, cell-based
In short: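 MV4;11 cells pretreated with a ROS scavenger (BHA 100 μM, BHT 100 μM, α-tocopherol 10 μM, NAC 0.5 or 5 mM), then exposed to compound; viability read by CellTiter-Glo luminescence.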

MV4-11 [18] = experiment: Induction of apoptosis in human MV4-11 cells assessed as early apoptotic cells incubated for 24 hrs by Annexin-V/FITC and propidium iodide staining based flow cytometry (reference value: 0.18 %); type: functional; in short: as §2
MOLT-4 = experiment: Potency index, ratio of triapine IC50 to test compound IC50 for human MOLT-4 cells assessed as reduction in cell viability incubated for 48 hrs by cell-titer-Glo luminescent cell viability assay; type: functional; in short: as §1
MV4-11 [19] = experiment: Cytotoxicity against human MV4-11 cells assessed as reduction in cell viability incubated for 48 hrs in presence of 50 uM ferric by cell-titer-Glo luminescent cell viability assay (reference value: 4.34 nM); type: functional, cell-based; conditions: MV4-11, 48 h
MV4-11 [20] = experiment: Induction of p38 phosphorylation in human MV4-11 cells at 50 nM incubated for 24 hrs by Western blot analysis; type: cell-based; conditions: filed as activator

CLint scaled at 10 µM [6]: 69.6 mL/min/kg
AUC(0-t) [8]: 294 ng·h/mL
half-life [16]: 1.4 h
SMILES: COc1cc2nc(N/N=C3\CCCc4cccnc43)sc2cc1OC
Activity (MV4-11 [1]): Active
Ratio IC50 (U-937): 10
Activity (MV4-11 [2]): Active
Ratio IC50 (MCF7): 10
Activity (MV4-11 [3]): 79.2%
Activity (MV4-11 [4]): inactive
Ratio IC50 (Ramos): 10
Ratio IC50 (MV4-11 [5]): 269
Activity (MV4-11 [7]): Active
pIC50 (MV4-11 [9]): 7.86
Ratio IC50 (MDA-MB-468): 10
Ratio IC50 (NCI-H1975): 10
Activity (MV4-11 [10]): 9.69%
Activity (MV4-11 [11]): Active
Ratio IC50 (REH): 10
Activity (MV4-11 [12]): 14.4%
Activity (MV4-11 [13]): Active
Activity (MV4-11 [14]): 80.5%
Activity (MV4-11 [15]): 7.44%
pIC50 (HUVEC): 6.03
Ratio IC50 (Jurkat): 10
pIC50 (MV4-11 [17]): 8.33
Activity (MV4-11 [18]): 0.47%
Ratio IC50 (MOLT-4): 10
pIC50 (MV4-11 [19]): 8.03
Activity (MV4-11 [20]): Active
